OX1R antag-1: antagonists of human orexin 1 receptor (OX1R) | Orexin/Hypocretin receptor type 1 (Homo sapiens), O43613 | OX1R-expressing cells, FRET antagonist read-out | inhibition, % at 6.6 µM | hit rate 1.8% among 330,000 | AID 485270, 2010; in the data active = inhibition mostly above about 38%, no sharp cut-off; inactive = mostly below about 40%;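 note: 0% = agonist challenge alone and 100% = reference antagonist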
Target sequence (O43613 whole entry, looked up): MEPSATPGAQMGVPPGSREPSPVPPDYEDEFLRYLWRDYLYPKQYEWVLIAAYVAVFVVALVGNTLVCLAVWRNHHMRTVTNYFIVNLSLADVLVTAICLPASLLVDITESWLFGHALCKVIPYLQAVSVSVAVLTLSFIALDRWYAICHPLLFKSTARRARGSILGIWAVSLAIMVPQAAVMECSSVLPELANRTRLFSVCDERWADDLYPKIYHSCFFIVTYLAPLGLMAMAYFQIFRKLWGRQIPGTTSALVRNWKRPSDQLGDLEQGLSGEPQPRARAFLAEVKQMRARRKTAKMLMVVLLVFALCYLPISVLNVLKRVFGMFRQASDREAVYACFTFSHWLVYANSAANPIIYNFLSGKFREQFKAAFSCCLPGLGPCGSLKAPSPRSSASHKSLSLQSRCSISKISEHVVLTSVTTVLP
CHO-K1 Ca antag: M1 antagonist counterscreen hit in parental CHO-K1 cells. ATP-induced calcium, Fluo-8 fluorescence. inhibition, % at 3 µM. hit rate 0.6% among 360,000. AID 602250;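 active = inhibition above a per-plate cutoff, the plate's mean sample inhibition plus 3 SD, cut at about 24% in these data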;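 note: 0% = DMSO plus EC80 ATP and 100% = DMSO alone without ATP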
OX1R antag-2: OX1R (HCRTR1) antagonists, primary screen, fluorescence, CHO/OX1R cells, Fluo-8 calcium, orexin A. Fluo-8 calcium fluorescence. AID 434989, 2010. Orexin/Hypocretin receptor type 1 (Homo sapiens), O43613. hit rate 0.43% among 330,000. inhibition, % at 5 µM;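 active = inhibition above its plate's threshold, mean inhibition of all tested compounds on the plate plus 3 SD, cut at about 37% in these data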;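 note: 0% = orexin A challenge wells and 100% = SB-334867-A antagonist wells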
CHO-K1 Ca ag: counter-screen for M1 agonists: effect in parental CHO-K1 cells; Fluo-8 calcium fluorescence; scaled to maximal ATP response, vehicle zero; activation, % at 3 µM; hit rate 0.48% among 360,000; AID 602248, 2012; in the data active = activation above about 15%;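 note: untransfected CHO-K1 host cells lacking M1 receptor as counterscreen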
M1 PAM parental: nonselective calcium activators in parental CHO-K1 cells, primary screen, counter-screen for M1 PAM project, cell-based, Fluo-8 calcium fluorescence, full deck, 1536-well. ATP EC20; 0% at ATP EC20, 100% at ATP max. hit rate 0.02% among 360,000. activation, % at 3 µM;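 active = activation above the run cutoff, the mean activation of all test compounds plus 3 SD, cut at about 40% in these data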;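 note: peak over basal fluorescence ratio in a 140 s read after ATP addition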
CHO parental Ca: ATP-evoked calcium signal inhibitors, parental CHO, primary screen, counter-screen for OX1R antagonist project, cell-based, fluorescence, Fluo-8 calcium dye; parental CHO-K1, ATP-induced calcium, Fluo-8 fluorescence; inhibition, % at 5.6 µM; hit rate 0.63% among 330,000; AID 463079, 2010;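 active = inhibition above that plate's mean sample inhibition plus 3 SD, cut at about 26% in these data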;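 note: 0% = ATP-challenged DMSO wells and 100% = DMSO wells without ATP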
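Test system: parental CHO cells; detection: calcium-sensitive Fluo-8 fluorescence; evaluation: percent inhibition of calcium signal; also added: ATP as calcium-mobilizing challenge; repeats: one well per compound; control set: ATP-challenged DMSO wells low, unchallenged DMSO wells high; compound: single nominal dose of 5.6 µM per compound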
* = called active by the depositor; . = not tested or not shown. Hits are enriched below; roughly 2.9% of the tested compounds scored in any of these assays.

SMILES	OX1R antag-1	CHO-K1 Ca antag	OX1R antag-2	CHO-K1 Ca ag	M1 PAM parental	CHO parental Ca
O=C(NC1CCCCC1)Sc1ccc(Cl)cc1	4	24*	-9	0	-4	11
C[C@H]1CCC[C@@]2(O[C@@H](CCO)C[C@@H](O)[C@@H]2O)O1	18	-7	-4	1	16	-12
O=C(c1ccc([N+](=O)[O-])o1)N1CCOCC1	76	-16	-25	0	12	-8
CCOc1cc(N2CCOCC2)c(OCC)cc1NC(=O)c1cc(-c2ccco2)nc2ccccc12	37*	2	-1	5	17	8
COC(=O)/C(C#N)=C1/C=Cc2ccccc2N1C	60*	-10	-34	0	14	-4
O=C(COCc1cc(-c2ccc3c(c2)OCO3)on1)Nc1cccnc1Cl	23	-12	-24	1	15	0
Cc1cccc(N2CCN(C(=S)NCc3ccco3)CC2)c1C	11	-3	-30	1	14	-4
COc1ccc(C(C)=O)cc1COC(=O)CNC(=O)c1ccc(F)cc1	10	0	-13	2	5	-13
CC(=O)c1ccccc1NC(=O)COC(=O)/C(=C/c1ccccc1)n1nnnc1C	10	2	-7	2	13	2
O=P(CCCCCCCCCP(=O)(c1ccccc1)c1ccccc1)(c1ccccc1)c1ccccc1	26	16	86*	6	-1	100*
Cc1ccc(C(=O)NCCSc2snnc2C)cc1	5	43*	-23	0	-5	-11
CSC1=C(C#N)C(c2ccccc2Cl)C(C(=O)c2cccs2)C(O)(C(F)(F)F)N1 (stereo unspecified)	62*	-1	21	4	4	3
O=C(O)c1oc2ccccc2c1CSc1ccccn1	19	12	-10	0	-4	-4
Cc1c(/C=C/C(=O)c2ccccc2)cnn1C	41*	-1	1	16*	8	-2
Cn1nc(C(F)(F)F)c(-c2cccc(C(F)(F)F)c2)c1NC(=O)Nc1ccc(F)cc1	19	33*	28	15*	-25	18
Nc1cc(S(=O)(=O)Nc2ccccc2Cl)ccc1N1CCCCC1	24	18	45*	7	-5	30*
COc1ccc(CCNC(=O)CCC(=O)N2CCOc3ccc(C)cc32)cc1OC	5	19	-16	0	-9	-8
COC(=O)c1sc(S(=O)(=O)NC(Cc2ccccc2)C(=O)O)c(C(=O)OC)c1C (stereo unspecified)	32*	-12	13	0	13	-5
CSc1nnc2c3cc(F)ccc3n(C)c2n1	19	-10	-19	0	20	2
CCCC1=NN2C(=N)/C(=C\c3cc(C)n(Cc4ccccc4)c3C)C(=O)N=C2S1	11	-5	104*	27*	-17	86*
O=C(O)c1ccc2c(c1)C(=O)N(c1nccs1)C2=O	10	12	-3	0	-14	-8
CCCc1cc(=O)[nH]c(SCC(=O)N2CCc3ccccc32)n1	8	-6	-27	0	-3	-1
Cc1ccc(S(=O)(=O)Nc2cccc(C(=O)NCC(c3ccc(F)cc3)N3CCOCC3)c2)cc1 (stereo unspecified)	36*	-7	15	0	-6	-17
Cc1ccc2nc(-c3ccccc3)cc(C(=O)NCCCn3ccnc3)c2c1	9	1	-22	3	10	-28
O=C(O)c1ccc(NC2=C(N3CCOCC3)C(=O)c3ccccc3C2=O)cc1	20	-3	7	0	15	20
CCC(=O)c1ccc(OCC(O)CNCCc2ccc(Cl)cc2)cc1 (stereo unspecified)	-3	-5	-23	15*	13	3

Assay outcomes: PubChem, The Scripps Research Institute Molecular Screening Center
